The source of these data is ChEMBL document CHEMBL2331537, “Effective inhibition of acid and neutral ceramidases by novel B-13 and LCL-464 analogues” (Bioorg Med Chem, 2013).

Assay [1] has as its system MDA-MB-231. Kind of assay: Elevation of total ceramide level in human MDA-MB-231 cells at 50 uM after 24 hrs by LC-MS/MS analysis relative to control. The class given is functional. Summed up: (§1)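 MDA-MB-231 cells were exposed to inhibitor for 24 h at 37 °C at the concentration given in each line. Lipids were extracted by modified Bligh & Dyer with 20 pmol C17-ceramide as internal standard. Analysis was positive-mode LC–MS/MS on a C18 column, isocratic acetonitrile/2-propanol 3:2 with 1% formic acid. Values are mean SD of three independent experiments versus control.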

In assay [2] the target is T1, Acid ceramidase (Homo sapiens) (UniProt Q13510).
T1 sequence (whole entry): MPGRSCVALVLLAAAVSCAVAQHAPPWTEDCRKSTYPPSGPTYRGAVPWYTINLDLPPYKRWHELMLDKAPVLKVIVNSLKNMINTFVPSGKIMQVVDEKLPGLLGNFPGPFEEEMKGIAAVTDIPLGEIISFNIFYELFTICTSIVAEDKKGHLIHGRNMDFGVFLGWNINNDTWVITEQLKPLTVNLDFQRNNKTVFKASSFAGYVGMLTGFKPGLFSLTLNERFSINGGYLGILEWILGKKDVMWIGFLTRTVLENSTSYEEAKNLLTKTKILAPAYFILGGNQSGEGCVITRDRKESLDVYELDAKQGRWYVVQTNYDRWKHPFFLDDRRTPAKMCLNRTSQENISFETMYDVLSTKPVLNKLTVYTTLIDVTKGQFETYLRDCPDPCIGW
Kind of assay: Inhibition of human recombinant acid ceramidase using Acyl-NBD-C12-cer as substrate at 80 uM after 8 hrs by fluorescence assay. The method, boiled down:
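Recombinant human enzyme (60 total protein) was in 200 mM sodium acetate pH 4.5, 200 mM NaCl, 0.1% Triton X-100, DMSO <5% v/v. Final substrate was 15 and inhibitor 80, incubated 8 h at 37 °C. Reactions were quenched with chloroform/methanol 2:1 and NBD-fatty acid separated by TLC. Imaging used ex 430/em 550 nm; % hydrolysis versus no-inhibitor control, mean SD, three experiments.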

The target in assay [3] is Neutral ceramidase (Homo sapiens) (UniProt Q9NR71). Kind of assay: Inhibition of human recombinant neutral ceramidase using Acyl-NBD-C12-cer as substrate at 80 uM after 2 hrs by fluorescence assay. The method, boiled down:
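Recombinant human enzyme at 25 ng/mL final was in 200 mM sodium acetate pH 7.0, 200 mM NaCl, 0.1% Triton X-100. Final substrate was 15 and inhibitor 80, incubated 2 h at 37 °C. Reactions were chloroform/methanol quenched and cleaved/uncleaved NBD substrate resolved by TLC with fluorescence imaging. Values are % of no-inhibitor control, mean SD, three experiments.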

In assay [4] the test system is MDA-MB-231. The assay is described as follows: Elevation of total ceramide level in human MDA-MB-231 cells at 25 uM after 24 hrs by LC-MS/MS analysis relative to control. Type of assay: functional. Summed up: as §1
Assay [5] concerns MDA-MB-231. The assay is described as follows: Induction of apoptosis in human MDA-MB-231 cells assessed as increase in cytoplasmic histone-associated DNA fragment level after 24 hrs by ELISA. Type of assay: functional, cell-based. The conditions noted are these: MDA-MB-231, 24 h. Summed up: (§2)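 Cells were seeded for 24 h, then treated 24 h in DMEM with compound or DMSO vehicle. Cytoplasmic histone-associated DNA fragments were measured photometrically by Cell Death Detection ELISA Plus, following the kit protocol. Values are % of control (mean S.D., n = 3); dose–response is read as optical density.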
For orientation: An ELISA detects its analyte on a solid surface through an enzyme-linked reagent.

Assay [6] relates to MDA-MB-231. The assay is described as follows: Induction of apoptosis in human MDA-MB-231 cells assessed as increase in cytoplasmic histone-associated DNA fragment level at 25 to 50 uM after 24 hrs by ELISA relative to control. The class given is functional. Summed up:
as §2

The subject of assay [7] is HL-60. The assay is described as follows: Cytotoxicity against human HL60 cells assessed as growth inhibition by trypan blue dye exclusion assay.
In assay [8] the test system is MDA-MB-231. The assay is described as follows: Elevation of C24-ceramide level in human MDA-MB-231 cells at 50 uM by LC-MS/MS analysis. Type of assay: functional, cell-based. The method, boiled down:
as §1

Assay [9] concerns MDA-MB-231. The assay is described as follows: Elevation of C16-ceramide level in human MDA-MB-231 cells at 25 uM by LC-MS/MS analysis. The class given is functional, cell-based. The method, boiled down:
as §1

The subject of assay [10] is MDA-MB-231. The assay is described as follows: Elevation of C18-ceramide level in human MDA-MB-231 cells at 25 uM by LC-MS/MS analysis. The class given is functional, cell-based. Summed up: as §1
Assay [11] deals with MDA-MB-231. The assay is described as follows: Elevation of C24-ceramide level in human MDA-MB-231 cells at 25 uM by LC-MS/MS analysis. Type of assay: functional, cell-based. The method, boiled down: as §1
Assay [12] relates to MDA-MB-231. The assay is described as follows: Elevation of C16-ceramide level in human MDA-MB-231 cells at 50 uM by LC-MS/MS analysis. Type of assay: functional, cell-based. Summed up: as §1
For assay [13], the system named is MDA-MB-231. Kind of assay: Elevation of C18-ceramide level in human MDA-MB-231 cells at 50 uM by LC-MS/MS analysis. The class given is functional, cell-based. Summed up: as §1
The target in assay [14] is Alkaline ceramidase 2 (Homo sapiens, UniProt Q5QJU3). The assay is described as follows: Inhibition of alkaline ceramidase 2 in human HL-60 cells using 3H]C16-ceramide as substrate after 1 hr by liquid scintillation counting analysis. Type of assay: cell-based.

Calls of active or inactive are those of the source. No cut-off for these calls is given here.

Neutral ceramidase (Homo sapiens), sequence (Q9NR71 whole entry): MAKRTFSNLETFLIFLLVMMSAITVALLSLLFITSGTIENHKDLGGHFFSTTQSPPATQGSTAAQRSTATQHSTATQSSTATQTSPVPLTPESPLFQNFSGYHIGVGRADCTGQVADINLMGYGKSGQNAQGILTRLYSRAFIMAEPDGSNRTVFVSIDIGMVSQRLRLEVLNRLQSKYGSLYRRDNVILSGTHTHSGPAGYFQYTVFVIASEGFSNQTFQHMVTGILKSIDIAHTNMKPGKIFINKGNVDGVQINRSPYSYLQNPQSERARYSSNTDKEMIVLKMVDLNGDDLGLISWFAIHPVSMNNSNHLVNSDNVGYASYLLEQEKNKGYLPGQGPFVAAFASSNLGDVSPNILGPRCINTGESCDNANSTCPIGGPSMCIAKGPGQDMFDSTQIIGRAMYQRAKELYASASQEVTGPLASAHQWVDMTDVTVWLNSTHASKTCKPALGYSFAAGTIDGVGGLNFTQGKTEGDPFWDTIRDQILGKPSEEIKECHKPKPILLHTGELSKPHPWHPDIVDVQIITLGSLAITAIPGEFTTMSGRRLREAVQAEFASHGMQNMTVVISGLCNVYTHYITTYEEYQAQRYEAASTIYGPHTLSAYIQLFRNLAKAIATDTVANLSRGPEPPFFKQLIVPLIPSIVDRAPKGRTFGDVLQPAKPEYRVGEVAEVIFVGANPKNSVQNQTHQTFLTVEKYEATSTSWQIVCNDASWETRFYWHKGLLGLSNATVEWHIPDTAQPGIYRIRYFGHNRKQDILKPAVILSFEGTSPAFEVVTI

The inhibition is the share of the control response that was lost under treatment. Turning to `CN(C)CCCCCCCCCCCC(=O)N[C@H](CO)[C@H](O)c1ccc([N+](=O)[O-])cc1`, the Activity result in assay [1] is reported as “>=150%”. In assay [2], the inhibition entry was “Active”. Also, the inhibition in assay [3] amounted to 30%.

Regarding `CN(C)CCCCCCCCCCCC(=O)NCC(O)c1ccncc1` (racemic), the Activity result in assay [1] was “>=150%”. Moreover, the inhibition entry in [2] and in assay [3] was “inactive” throughout.

For `CCCCCCCCCCCCCC(=O)NCC(O)c1ccccc1` (racemic), in assay [1], the Activity entry is “>=150%”.

Turning to `CCCCCCCCCCCCCC(=O)N[C@H](C(=O)O)[C@H](O)c1ccc([N+](=O)[O-])cc1`, the Activity in [4] and in [1] was 150% each time. Besides, the inhibition result in [2] was “Active”. For the same molecule, the inhibition result in assay [3] was “inactive”.

`CN(C)CCCCCCCCCCCC(=O)NCC(O)c1cccnc1` (racemic): the Activity in [1] is < 150%. In addition, the inhibition result in [2] and in [3] was “inactive” each time.

As usually defined, the EC50 is the midpoint of the concentration-response curve. For `CCCCCCCCCCCCCC(=O)N[C@H](CO)[C@H](O)c1ccc(N)cc1`, the Activity in assay [4] and in [1] was 300% throughout. Also, the EC50 in assay [5] amounted to 59000 nM. Besides, in assay [6], the “fold change (FC)” value is reported as 3. Also, the inhibition entry in assay [2] and in [3] was “Active” throughout.

In general, IC50 refers to the concentration needed to halve the response being measured. As to `CCCCCCCCCCCCCC(=O)N[C@H](CO)[C@H](O)c1ccc([N+](=O)[O-])cc1`, the IC50 in assay [7] worked out at 1500 nM. For the same molecule, the outcome in [8], in assay [12] and in assay [13] was Active. Moreover, the result in [9], in [10] and in assay [11] was inactive. Moreover, the Activity is 150% in assay [4] and 350% in assay [1]. The inhibition result in assay [2] is “Active”.

The molecule `CCCCCCCCCCCCCC(=O)N[C@H](C)[C@@H](O)c1ccccc1` returned an IC50 in [14] of 1000 nM. In addition, the values for the inhibition in [2] and in assay [3] were 60% and 8%, respectively.

As for `CCCCCCCCCCCCCC(=O)N[C@H](CO)C(=O)c1ccc([N+](=O)[O-])cc1`, the inhibition result in assay [2] and in assay [3] was “Active” each time.

As for `C[C@@H](NC(=O)CCCCCCCCCCCN(C)C)[C@@H](O)c1ccccc1`, in assay [1], the Activity entry was “>=150%”.

In the case of `CN(C)CCCCCCCCCCCC(=O)NCC(O)c1ccccc1` (racemic), in assay [1], the Activity entry is reported as “>=150%”.
